From publication PMC9390995 (Science Advances, 2022)

Key:
JAK2 = details: read-out: IC50 against JAK2; cited from earlier work
[1] = tested on: p-STAT5/p-STAT6 in hPBMCs; experiment: γc cytokine-stimulated STAT phosphorylation, Western blot; type: cell-based, human; details: fig. S1
Procedure, shortened: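 hPBMCs in RPMI 1640 with 10% FBS at 37°C, 5% CO2, plated 5×10^5 per well. Pretreated 1 h with test compound, then stimulated with IL-2, IL-4, IL-7, IL-9, IL-15 or IL-21. Lysed in RIPA buffer with protease/phosphatase inhibitors. p-STAT5/p-STAT6 by Western blot normalized to GAPDH; three independent experiments.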

JAK1 = JAK1 (Homo sapiens, UniProt P23458); details: biochemical assays; cited from earlier work
Chain of JAK1 (P23458 whole entry): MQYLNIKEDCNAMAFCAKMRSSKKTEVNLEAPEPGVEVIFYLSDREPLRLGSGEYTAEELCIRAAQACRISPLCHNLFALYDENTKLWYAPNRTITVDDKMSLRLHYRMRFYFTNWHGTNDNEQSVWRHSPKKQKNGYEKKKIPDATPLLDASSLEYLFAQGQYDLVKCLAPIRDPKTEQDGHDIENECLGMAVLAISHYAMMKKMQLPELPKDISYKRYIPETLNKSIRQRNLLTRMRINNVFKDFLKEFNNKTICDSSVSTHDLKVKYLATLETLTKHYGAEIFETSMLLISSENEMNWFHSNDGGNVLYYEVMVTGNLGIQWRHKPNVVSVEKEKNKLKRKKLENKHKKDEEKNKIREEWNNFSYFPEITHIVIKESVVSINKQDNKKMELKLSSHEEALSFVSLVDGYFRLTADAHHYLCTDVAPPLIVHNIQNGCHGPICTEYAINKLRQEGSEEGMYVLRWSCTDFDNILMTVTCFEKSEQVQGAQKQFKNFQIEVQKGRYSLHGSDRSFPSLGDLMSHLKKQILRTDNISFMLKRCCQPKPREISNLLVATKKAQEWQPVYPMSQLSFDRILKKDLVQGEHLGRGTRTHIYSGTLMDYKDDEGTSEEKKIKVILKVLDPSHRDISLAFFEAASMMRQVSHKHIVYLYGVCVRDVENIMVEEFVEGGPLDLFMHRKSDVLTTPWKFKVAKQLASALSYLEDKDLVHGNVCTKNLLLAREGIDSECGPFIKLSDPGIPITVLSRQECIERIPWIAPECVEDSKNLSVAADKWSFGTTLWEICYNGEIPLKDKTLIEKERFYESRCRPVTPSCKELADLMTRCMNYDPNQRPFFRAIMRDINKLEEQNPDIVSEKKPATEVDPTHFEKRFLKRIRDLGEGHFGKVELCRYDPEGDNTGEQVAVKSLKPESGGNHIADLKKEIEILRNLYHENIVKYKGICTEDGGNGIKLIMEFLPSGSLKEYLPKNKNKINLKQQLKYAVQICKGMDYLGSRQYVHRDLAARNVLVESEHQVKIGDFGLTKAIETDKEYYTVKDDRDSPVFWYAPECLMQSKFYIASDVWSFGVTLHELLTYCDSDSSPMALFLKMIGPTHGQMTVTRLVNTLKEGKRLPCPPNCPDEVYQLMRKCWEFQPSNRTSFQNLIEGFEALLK

Structure (SMILES) | IC50 (JAK2) | IL-2-induced p-STAT5 levels [1] | preference for JAK1 over JAK2 (JAK1)
C=CC(=O)N1C[C@H](Nc2ncnc3[nH]ccc23)CC[C@@H]1C [Ritlecitinib, 1-((2S,5R)-5-((7H-pyrrolo[2,3-d]pyrimidin-4-yl)amino)-2-methylpiperidin-1-yl)prop-2-en-1-one] | > 10 µM | potent inhibition | –
O=C(Nc1nc2cccc(-c3ccc(CN4CCS(=O)(=O)CC4)cc3)n2n1)C1CC1 [filgotinib] | – | – | 2.8 fold
CC[C@@H]1CN(C(=O)NCC(F)(F)F)C[C@@H]1c1cnc2cnc3[nH]ccc3n12 [upadacitinib] | – | – | 2.4 fold
